Data on three compounds can be found in paper PMC10099395 (Chemistry (Weinheim an Der Bergstrasse, Germany), 2022).

Assay [1] relates to 25TAG (G4-DNA, hybrid-2, variant of human telomeric sequence). In words: Fluorescence-melting experiments. The class given is binding. As to conditions: pure ligand 0.4 μM, DNA 0.2 μM. The procedure, abridged: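 FAM/TAMRA-labelled oligonucleotides were annealed (95 °C, 5 min) at 0.23 μM in target-specific buffer. Final concentrations were 0.2 μM DNA and 1 μM ligand; as-synthesized mixtures were diluted in buffer without further treatment, and pure ligands were run at 0.1–1.0 μM. Melting used a 0.5 °C min⁻¹ ramp with FAM-channel fluorescence. Tm came from first-derivative peaks, and ΔTm was the difference of means from three experiments. ΔTm detection tops out at 36 °C (96 °C).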

In assay [2] the test system is T98G cells (multidrug-resistant glioblastoma). Kind of assay: Cytotoxicity assay. The class given is cell-based. The following applies: Homo sapiens, 96 h, read-out: GI50, T98G. The procedure, abridged:
(§1)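 Adherent cells grown in MEM GlutaMAX with 10 % FBS, 1 % penicillin/streptomycin and 1 % non-essential amino acids at 37 °C, 5 % CO₂, passaged with TrypLE. Cells were plated at 0.125×10⁵ cells mL⁻¹ and test compound in DMSO was added after 4 h ([…], 0.5 % v/v DMSO). After 96 h, CellTiter-Glo luminescence was read and viability expressed relative to the DMSO control. Each condition was run at least three times, with two technical replicates per plate.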

Assay [3] has as its system A549 cells (cisplatin-resistant non-small-cell lung carcinoma). In words: Cytotoxicity assay. The class given is cell-based, human. As to conditions: for GI50: Homo sapiens, A549, 96 h, read-out: GI50, A549. The procedure, abridged: as §1
Assay [4] relates to MRC-5 cells (noncancerous lung fibroblast). Kind of assay: Cytotoxicity assay. Format: cell-based. The following applies: Homo sapiens, MRC5, 96 h, read-out: GI50, MRC-5. The procedure, abridged: as §1
Assay [5] deals with 25TAG (5′-FAM, 3′-TAMRA) (DNA, G4) TAGGGTTAGGGTTAGGGTTAGGGTT
In words: fluorescence melting. As to conditions: 100 mM KCl; 10 mM LiAsO2Me2, pH 7.2; 0.4 μM compound, 0.2 μM DNA.

The GI50 is the concentration at which growth is held to half of that of the control. As to `O=C(NN=Cc1ccc(C[n+]2ccccc2)cc1)c1ccc2ccc3ccc(C(=O)NN=Cc4ccc(C[n+]5ccccc5)cc4)nc3c2n1.[Br-].[Br-]` [3Ei], the “ΔTm, 25TAG, pure ligands” value in assay [1] is greater than 30 °C. In addition, the values for the GI50 in assay [2], in assay [3] and in assay [4] were 29.7 ± 2 µM, 3200 ± 600 nM and 59.1 ± 5.5 µM, respectively.

In the case of `C[n+]1cccc2cc(C=NNC(=O)c3ccc4ccc5ccc(C(=O)NN=Cc6ccc7c(ccc[n+]7C)c6)nc5c4n3)ccc21.[I-].[I-]` [3Ef], the GI50 in assay [2] came out at 11.2 ± 1.4 µM; in assay [3], 400 ± 60 nM; in assay [4], 26.7 ± 2.4 µM. Besides, in assay [3] (ratio of GI50 values, 96 h), the “selectivity index, A549 with respect to MRC-5 cells” value is listed as roughly 67.

In assay [5], `C[n+]1cc(NC(=O)c2ccc3ccc4ccc(C(=O)Nc5cc6ccccc6[n+](C)c5)nc4c3n2)cc2ccccc21` yielded a ΔT m greater than 30 °C.
